According to PubChem BioAssay AID588785 (The Scripps Research Institute Molecular Screening Center, 2011):
Active and inactive are the calls of the source.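 The calls were made as follows: active = spectra count ratio compound/DMSO 0.5 or lower for pPAFAH, with at most one off-target serine hydrolase also that low; inactive = ratio above 0.5 for pPAFAH, or two-plus off-targets hit.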

Legend:
Assay in all cases: off-target hydrolase inhibition by ABPP-MudPIT – biochemical, LC-MS/MS, mouse brain membrane proteome, selectivity assay for pPAFAH inhibitor project, late-stage follow-up (AID 588785)
Acot6 = conditions: ABPP-MudPIT FP-biotin spectral counts, at 1 µM, active compounds read low
In short: (§1)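 Detection: ABPP-MudPIT LC-MS/MS spectral counting. System: mouse brain membrane proteome. Quantity: proteome at 1 mg/mL protein. Replicates: 3–4 biological replicates. Measure: Compound/DMSO spectral-count ratio per protein. Timing: 30 min 37 °C compound, 2 h 25 °C probe. Medium: Tris buffer pH 8.0, 50 mM.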

Fam108b1 = conditions: ABPP-MudPIT FP-biotin spectral counts, at 1 µM, active compounds read low
In short: as §1

Pnpla8 = conditions: ABPP-MudPIT FP-biotin spectral counts, at 1 µM, active compounds read low
In short: as §1

Lyplal1 = conditions: ABPP-MudPIT FP-biotin spectral counts, at 1 µM, active compounds read low
In short: as §1

Bat5 = conditions: ABPP-MudPIT FP-biotin spectral counts, at 1 µM, active compounds read low
In short: as §1

Prcp = conditions: ABPP-MudPIT FP-biotin spectral counts, at 1 µM, active compounds read low
In short: as §1

Abhd3 = conditions: ABPP-MudPIT FP-biotin spectral counts, at 1 µM, active compounds read low
In short: as §1

Lipe = conditions: ABPP-MudPIT FP-biotin spectral counts, at 1 µM, active compounds read low
In short: as §1

Esd = conditions: ABPP-MudPIT FP-biotin spectral counts, at 1 µM, active compounds read low
In short: as §1

Prepl = conditions: ABPP-MudPIT FP-biotin spectral counts, at 1 µM, active compounds read low
In short: as §1

Apeh = conditions: ABPP-MudPIT FP-biotin spectral counts, at 1 µM, active compounds read low
In short: as §1

Acot3 = conditions: ABPP-MudPIT FP-biotin spectral counts, at 1 µM, active compounds read low
In short: as §1

Abhd12 = conditions: ABPP-MudPIT FP-biotin spectral counts, at 1 µM, active compounds read low
In short: as §1

Lactb = conditions: ABPP-MudPIT FP-biotin spectral counts, at 1 µM, active compounds read low
In short: as §1

Acot7 = conditions: ABPP-MudPIT FP-biotin spectral counts, at 1 µM, active compounds read low
In short: as §1

[1] = biological target: Palmitoyl-protein thioesterase ABHD10, mitochondrial (Mus musculus) (UniProt Q6PE15); conditions: ABPP-MudPIT FP-biotin spectral counts, at 1 µM, active compounds read low
In short: as §1

Faah = conditions: ABPP-MudPIT FP-biotin spectral counts, at 1 µM, active compounds read low
In short: as §1

Pme1 = conditions: ABPP-MudPIT FP-biotin spectral counts, at 1 µM, active compounds read low
In short: as §1

Fam108a = conditions: ABPP-MudPIT FP-biotin spectral counts, at 1 µM, active compounds read low
In short: as §1

Es1 = conditions: ABPP-MudPIT FP-biotin spectral counts, at 1 µM, active compounds read low
In short: as §1

Pafah1b3 = conditions: ABPP-MudPIT FP-biotin spectral counts, at 1 µM, active compounds read low
In short: as §1

[2] = biological target: Prolyl endopeptidase (Mus musculus) (UniProt Q9QUR6); conditions: ABPP-MudPIT FP-biotin spectral counts, Prep, at 1 µM, active compounds read low
In short: as §1

Pafah1b2 = conditions: ABPP-MudPIT FP-biotin spectral counts, at 1 µM, active compounds read low
In short: as §1

Pla2g15 = conditions: ABPP-MudPIT FP-biotin spectral counts, at 1 µM, active compounds read low
In short: as §1

Lypla2 = conditions: ABPP-MudPIT FP-biotin spectral counts, at 1 µM, active compounds read low
In short: as §1

Pnpla6 = conditions: ABPP-MudPIT FP-biotin spectral counts, at 1 µM, active compounds read low
In short: as §1

Fam108c1 = conditions: ABPP-MudPIT FP-biotin spectral counts, at 1 µM, active compounds read low
In short: as §1

Acot1 = conditions: ABPP-MudPIT FP-biotin spectral counts, at 1 µM, active compounds read low
In short: as §1

Magl = conditions: ABPP-MudPIT FP-biotin spectral counts, at 1 µM, active compounds read low
In short: as §1

[3] = biological target: Monoacylglycerol lipase ABHD6 (Mus musculus) (UniProt Q8R2Y0); conditions: ABPP-MudPIT FP-biotin spectral counts, at 1 µM, active compounds read low
In short: as §1

Parl = conditions: ABPP-MudPIT FP-biotin spectral counts, at 1 µM, active compounds read low
In short: as §1

Dpp9 = conditions: ABPP-MudPIT FP-biotin spectral counts, at 1 µM, active compounds read low
In short: as §1

Ache = conditions: ABPP-MudPIT FP-biotin spectral counts, at 1 µM, active compounds read low
In short: as §1

Rbbp9 = conditions: ABPP-MudPIT FP-biotin spectral counts, at 1 µM, active compounds read low
In short: as §1

[4] = biological target: Platelet-activating factor acetylhydrolase (Mus musculus) (UniProt Q60963); conditions: ABPP-MudPIT FP-biotin spectral counts, Pla2g7 (pPAFAH), at 1 µM, active compounds read low
In short: as §1

Tpp2 = conditions: ABPP-MudPIT FP-biotin spectral counts, at 1 µM, active compounds read low
In short: as §1

Dpp8 = conditions: ABPP-MudPIT FP-biotin spectral counts, at 1 µM, active compounds read low
In short: as §1

Fasn = conditions: ABPP-MudPIT FP-biotin spectral counts, at 1 µM, active compounds read low
In short: as §1

Abhd11 = conditions: ABPP-MudPIT FP-biotin spectral counts, at 1 µM, active compounds read low
In short: as §1

Nceh1 = conditions: ABPP-MudPIT FP-biotin spectral counts, at 1 µM, active compounds read low
In short: as §1

Abhd4 = Abhd4 (UniProt Q8VD66); conditions: ABPP-MudPIT FP-biotin spectral counts, at 1 µM, active compounds read low
In short: as §1

Acot2 = conditions: ABPP-MudPIT FP-biotin spectral counts, at 1 µM, active compounds read low
In short: as §1

[5] = biological target: Acyl-protein thioesterase 1 (Mus musculus) (UniProt P97823); conditions: ABPP-MudPIT FP-biotin spectral counts, Lypla1, at 1 µM, active compounds read low
In short: as §1

Chain of Palmitoyl-protein thioesterase ABHD10, mitochondrial (Mus musculus) (Q6PE15 whole entry, looked up): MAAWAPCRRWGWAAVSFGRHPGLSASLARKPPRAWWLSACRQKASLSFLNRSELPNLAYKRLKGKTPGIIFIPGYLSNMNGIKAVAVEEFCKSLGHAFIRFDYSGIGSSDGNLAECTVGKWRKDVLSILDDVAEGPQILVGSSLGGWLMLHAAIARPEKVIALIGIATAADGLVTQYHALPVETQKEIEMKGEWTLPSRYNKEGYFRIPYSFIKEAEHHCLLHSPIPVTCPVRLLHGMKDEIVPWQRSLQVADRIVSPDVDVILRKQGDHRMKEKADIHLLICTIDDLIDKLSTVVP
Chain of Abhd4 (Q8VD66 whole entry, looked up): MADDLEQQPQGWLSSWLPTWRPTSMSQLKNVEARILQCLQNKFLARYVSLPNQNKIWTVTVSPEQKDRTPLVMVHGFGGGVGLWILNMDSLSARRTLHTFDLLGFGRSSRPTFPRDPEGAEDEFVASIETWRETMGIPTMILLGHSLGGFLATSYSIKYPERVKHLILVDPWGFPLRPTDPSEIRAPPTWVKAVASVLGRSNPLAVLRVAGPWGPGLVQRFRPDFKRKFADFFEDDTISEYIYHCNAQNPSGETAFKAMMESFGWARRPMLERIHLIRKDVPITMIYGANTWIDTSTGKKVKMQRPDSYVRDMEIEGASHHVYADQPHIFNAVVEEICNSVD
Chain of Platelet-activating factor acetylhydrolase (Mus musculus) (Q60963 whole entry, looked up): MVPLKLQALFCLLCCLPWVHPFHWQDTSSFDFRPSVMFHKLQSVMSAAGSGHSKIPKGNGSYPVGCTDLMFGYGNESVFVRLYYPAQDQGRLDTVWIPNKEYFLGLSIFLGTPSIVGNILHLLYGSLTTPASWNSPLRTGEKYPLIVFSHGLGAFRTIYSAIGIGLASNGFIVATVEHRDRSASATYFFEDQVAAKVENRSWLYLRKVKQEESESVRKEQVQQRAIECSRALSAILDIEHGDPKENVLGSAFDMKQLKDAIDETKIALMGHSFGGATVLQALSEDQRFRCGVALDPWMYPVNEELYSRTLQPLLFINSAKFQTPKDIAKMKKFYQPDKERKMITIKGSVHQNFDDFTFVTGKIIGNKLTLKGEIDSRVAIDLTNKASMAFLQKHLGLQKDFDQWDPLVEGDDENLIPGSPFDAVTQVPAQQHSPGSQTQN
Chain of Prolyl endopeptidase (Mus musculus) (Q9QUR6 whole entry, looked up): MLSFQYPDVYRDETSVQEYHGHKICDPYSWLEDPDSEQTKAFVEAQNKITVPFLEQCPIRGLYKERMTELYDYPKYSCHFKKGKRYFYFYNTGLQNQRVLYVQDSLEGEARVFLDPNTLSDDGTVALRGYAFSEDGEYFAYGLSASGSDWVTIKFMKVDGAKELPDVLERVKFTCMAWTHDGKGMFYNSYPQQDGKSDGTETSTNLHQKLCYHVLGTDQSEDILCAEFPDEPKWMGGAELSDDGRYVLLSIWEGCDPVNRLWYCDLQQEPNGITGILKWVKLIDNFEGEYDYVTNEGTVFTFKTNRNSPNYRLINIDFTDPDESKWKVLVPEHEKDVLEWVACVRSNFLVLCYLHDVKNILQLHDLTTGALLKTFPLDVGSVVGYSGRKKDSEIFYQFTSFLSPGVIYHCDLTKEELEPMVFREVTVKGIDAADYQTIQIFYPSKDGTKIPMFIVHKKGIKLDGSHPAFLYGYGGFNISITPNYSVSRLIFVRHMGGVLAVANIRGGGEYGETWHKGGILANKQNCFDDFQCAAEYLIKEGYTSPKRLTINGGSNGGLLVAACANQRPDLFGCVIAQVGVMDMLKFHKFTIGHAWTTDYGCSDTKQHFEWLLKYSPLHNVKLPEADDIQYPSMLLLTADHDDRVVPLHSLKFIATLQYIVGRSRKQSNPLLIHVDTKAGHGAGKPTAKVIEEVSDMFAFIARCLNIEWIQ
Chain of Monoacylglycerol lipase ABHD6 (Mus musculus) (Q8R2Y0 whole entry, looked up): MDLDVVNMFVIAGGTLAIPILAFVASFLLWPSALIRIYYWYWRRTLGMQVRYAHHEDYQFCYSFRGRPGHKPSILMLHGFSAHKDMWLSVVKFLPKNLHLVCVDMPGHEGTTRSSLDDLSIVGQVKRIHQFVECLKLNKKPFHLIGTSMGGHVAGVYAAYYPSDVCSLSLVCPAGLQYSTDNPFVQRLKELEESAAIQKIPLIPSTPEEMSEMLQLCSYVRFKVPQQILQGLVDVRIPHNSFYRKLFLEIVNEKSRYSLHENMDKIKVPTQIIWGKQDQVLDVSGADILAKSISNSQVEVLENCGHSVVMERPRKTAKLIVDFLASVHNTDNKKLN
Chain of Acyl-protein thioesterase 1 (Mus musculus) (P97823 whole entry, looked up): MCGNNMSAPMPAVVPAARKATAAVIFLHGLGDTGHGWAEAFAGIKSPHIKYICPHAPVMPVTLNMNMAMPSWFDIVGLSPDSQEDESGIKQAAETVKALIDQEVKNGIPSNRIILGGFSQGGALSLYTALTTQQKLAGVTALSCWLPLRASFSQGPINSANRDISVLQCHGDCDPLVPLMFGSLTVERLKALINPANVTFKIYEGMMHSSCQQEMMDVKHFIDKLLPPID

Structure (SMILES): Cc1cc(N2CCN(C(=O)Oc3ccc(-c4ccccc4)cn3)CC2)c2ccccc2n1
- spectra count ratio compound/DMSO (Acot6): 1 (inactive)
- spectra count ratio compound/DMSO (Fam108b1): 1.1 (inactive)
- spectra count ratio compound/DMSO (Pnpla8): 0.9 (inactive)
- spectra count ratio compound/DMSO (Lyplal1): 1.2 (inactive)
- spectra count ratio compound/DMSO (Bat5): 0.9 (inactive)
- spectra count ratio compound/DMSO (Prcp): 1 (inactive)
- spectra count ratio compound/DMSO (Abhd3): 1.3 (inactive)
- spectra count ratio compound/DMSO (Lipe): 1.3 (inactive)
- spectra count ratio compound/DMSO (Esd): 1.2 (inactive)
- spectra count ratio compound/DMSO (Prepl): 1.1 (inactive)
- spectra count ratio compound/DMSO (Apeh): 0.9 (inactive)
- spectra count ratio compound/DMSO (Acot3): 0.8 (inactive)
- spectra count ratio compound/DMSO (Abhd12): 1.1 (inactive)
- spectra count ratio compound/DMSO (Lactb): 0.7 (inactive)
- spectra count ratio compound/DMSO (Acot7): 0.7 (inactive)
- spectra count ratio compound/DMSO [1]: 1.5 (inactive)
- spectra count ratio compound/DMSO (Faah): 0.8 (inactive)
- spectra count ratio compound/DMSO (Pme1): 1.3 (inactive)
- spectra count ratio compound/DMSO (Fam108a): 0.9 (inactive)
- spectra count ratio compound/DMSO (Es1): 0
- spectra count ratio compound/DMSO (Pafah1b3): 0.8 (inactive)
- spectra count ratio compound/DMSO [2]: 1.2 (inactive)
- spectra count ratio compound/DMSO (Pafah1b2): 0.8 (inactive)
- spectra count ratio compound/DMSO (Pla2g15): 0.8 (inactive)
- spectra count ratio compound/DMSO (Lypla2): 1.7 (inactive)
- spectra count ratio compound/DMSO (Pnpla6): 0.8 (inactive)
- spectra count ratio compound/DMSO (Fam108c1): 1 (inactive)
- spectra count ratio compound/DMSO (Acot1): 1 (inactive)
- spectra count ratio compound/DMSO (Magl): 1.3 (inactive)
- spectra count ratio compound/DMSO [3]: 1.1 (inactive)
- spectra count ratio compound/DMSO (Parl): 1.1 (inactive)
- spectra count ratio compound/DMSO (Dpp9): 1.1 (inactive)
- spectra count ratio compound/DMSO (Ache): 0.9 (inactive)
- spectra count ratio compound/DMSO (Rbbp9): 1.3 (inactive)
- spectra count ratio compound/DMSO [4]: 0.1
- spectra count ratio compound/DMSO (Tpp2): 1.2 (inactive)
- spectra count ratio compound/DMSO (Dpp8): 0.9 (inactive)
- spectra count ratio compound/DMSO (Fasn): 1 (inactive)
- spectra count ratio compound/DMSO (Abhd11): 1 (inactive)
- spectra count ratio compound/DMSO (Nceh1): 1.1 (inactive)
- spectra count ratio compound/DMSO (Abhd4): 1 (inactive)
- spectra count ratio compound/DMSO (Acot2): 1.4 (inactive)
- spectra count ratio compound/DMSO [5]: 1.6 (inactive)
